From ChEMBL document CHEMBL1152678, “Synthesis of bis-Schiff bases of isatins and their antiglycation activity” (Bioorg Med Chem, 2009)

Test: Antiglycation activity assessed as inhibition of BSA-derived advance glycated end product formation after 9 days by spectrophotometry; call rule not given here
Assay type: physicochemical
In short: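 BSA (100 mg/ml) incubated with 14 mM methylglyoxal in 0.1 M phosphate buffer pH 7.4 containing NaN₃ (30 mM), aseptic, 37 °C for 9 days, with or without various concentrations of test compounds (DMSO stocks); triplicate samples. AGE-related fluorescence read; % inhibition = (1 − fluorescence of test/fluorescence of control) × 100.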

SMILES | IC50 (read-out: IC50) [µM] | IC50
CN(C)c1ccc(/C=N/N=C2\C(=O)Nc3ccccc32)cc1 | 406 | 
O=C1Nc2ccc(Cl)cc2/C1=N/N=C/c1ccc(O)c(O)c1 | 469 | 
O=C1Nc2ccccc2/C1=N/N=C/c1ccc(O)c(O)c1 | 291 | 
O=C1Nc2ccccc2/C1=N/N=C/c1ccc([N+](=O)[O-])cc1 | 258 | 
COc1cccc(/C=N/N=C2\C(=O)Nc3ccccc32)c1O | 359 | 
O=C1Nc2ccccc2/C1=N/N=C/c1ccc2ccccc2c1 |  | Not Active
Cc1ccc(O)c(/C=N/N=C2\C(=O)Nc3ccccc32)c1 |  | Not Active
O=C1Nc2ccccc2/C1=N/N=C/c1cccc(O)c1 | 634 | 
O=C1Nc2ccccc2/C1=N/N=C/c1ccccc1F | 362 | 
O=C1Nc2ccccc2/C1=N/N=C/c1cc(Cl)ccc1O | 634 | 
O=C1Nc2ccc(Cl)cc2/C1=N/N=C/c1ccc(F)cc1 |  | Not Active
CCOc1ccc(/C=N/N=C2\C(=O)Nc3ccccc32)cc1 |  | Not Active
O=C1Nc2ccccc2/C1=N/N=C/c1ccccc1[N+](=O)[O-] | 244 | 
C[C@@H]1O[C@@H](OC[C@H]2O[C@@H](Oc3c(-c4ccc(O)c(O)c4)oc4cc(O)cc(O)c4c3=O)[C@H](O)[C@@H](O)[C@@H]2O)[C@H](O)[C@H](O)[C@H]1O [RUTIN] | 294 | 
O=C1Nc2ccc(Cl)cc2/C1=N/N=C/c1ccccc1O |  | Not Active
O=C1Nc2ccccc2/C1=N/N=C/c1ccc(O)cc1 | 313 | 
O=C1Nc2ccccc2/C1=N/N=C/c1ccccc1O | 444 | 
O=C1Nc2ccccc2/C1=N/N=C/c1ccc(Cl)c(Cl)c1 |  | Not Active
COc1cccc(/C=N/N=C2\C(=O)Nc3c(Cl)ccc(Cl)c32)c1O |  | Not Active
COc1ccccc1/C=N/N=C1\C(=O)Nc2ccccc21 | 458 | 
COc1ccc(/C=N/N=C2\C(=O)Nc3c(Cl)ccc(Cl)c32)cc1OC | 366 | 
COc1ccc(/C=N/N=C2\C(=O)Nc3ccc(Cl)cc32)cc1OC |  | Not Active
O=C1Nc2ccccc2/C1=N/N=C/c1cccc(Cl)c1 | 312 | 
CCOc1ccccc1/C=N/N=C1\C(=O)Nc2ccccc21 | 416 | 
O=C1Nc2ccccc2/C1=N/N=C/c1ccc(F)cc1 |  | Not Active
O=C1Nc2ccccc2/C1=N/N=C/c1cccc2ccccc12 | 380 | 
O=C1Nc2c(Cl)ccc(Cl)c2/C1=N/N=C/c1ccc2ccccc2c1 | 416 | 
O=C1Nc2c(Cl)ccc(Cl)c2/C1=N/N=C/c1ccccc1F |  | Not Active
